Measurements of several laboratories.
Protocols differ between the studies behind these lines.
Target: Cyclin-dependent kinase 8 (CDK8, Homo sapiens, UniProt P49336)

Cc1cc(S(=O)(=O)N[C@H]2CC[C@H](CN3CCN(c4ccc(C5CCC(=O)NC5=O)cc4F)CC3)CC2)ccc1Nc1ncc(C(F)(F)F)c(N2CCC[C@](C)(O)C2)n1 (some centres unmarked)  remaining binding (binding, competition with immobilised ligand; 1 µM): 76%
CCCCC(=O)Nc1ccc(-c2ccc3ncn(CCC)c(=O)c3c2)cn1  remaining binding (binding, competition with immobilised ligand; 0.5 µM): 83%
Cc1ccc(NC(=O)c2ccnc(C(F)(F)F)c2)cc1-c1cc(OCCO)nc(N2CCOCC2)c1  remaining binding (binding, competition with immobilised ligand; 1 µM): 100%
CC#CC(=O)N1CCC[C@H]1c1nc(-c2ccc(C(=O)Nc3ccccn3)cc2)c2c(N)nccn12  inhibition (enzyme activity, inhibitor; 1 µM): 5%
C[C@]1(O)CCCN(c2nc(Nc3ccc(S(=O)(=O)N[C@H]4CC[C@H](CN5CCN(c6ccc(C7CCC(=O)NC7=O)cc6F)CC5)CC4)cc3Cl)ncc2C(F)(F)F)C1 (some centres unmarked)  remaining binding (binding, competition with immobilised ligand; 1 µM): 80%
CO[C@@H]1[C@H](N(C)C(=O)c2ccccc2)C[C@H]2O[C@]1(C)n1c3ccccc3c3c4c(c5c6ccccc6n2c5c31)C(=O)NC4  inhibition (enzyme activity, inhibitor; 1 µM): 5%
C[C@H]1CC[C@H](n2c3cnccc3c3cnc(Nc4ccc5c(n4)CCN(C(=O)CO)C5)nc32)CC1  remaining binding (binding, competition with immobilised ligand; 1 µM): 100%
C1=C/COCc2cc(ccc2OCCN2CCCC2)Nc2nccc(n2)-c2cccc(c2)COC/1  remaining signal (cell-free assay; 0.1 µM): 75%
